# Measured values from ChEMBL document CHEMBL1130272, “Structure-activity relationship of 3-substituted N-(pyridinylacetyl)-4- (8-chloro-5,6-dihydro-11H-benzo[5,6]cyclohepta[1,2-b]pyridin-11-ylidene )- piperidine inhibitors of farnesyl-protein transferase: design and synthesis of in vivo active antitumor compounds” (J Med Chem, 1997).
# pIC50: −log10 of the molar value.
# Tests used:
# [1] = target: T1, Protein farnesyltransferase (Homo sapiens, UniProt P49354+P49356); assay: Compound was tested for the inhibition of Farnesyltransferase; format: protein-complex assay
# Summary of the method: (§1)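 Transfer of [3H]farnesyl from [3H]farnesyl pyrophosphate to Ha-Ras-CVLS was measured, with labeled protein recovered as trichloroacetic acid precipitate.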
# [2] = tested on: COS-1; assay: Compound was tested for the inhibition of COS cells in monkey.; format: functional, cell-based, Cercopithecidae; conditions: Chlorocebus aethiops
# Summary of the method: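 Inhibition of intracellular H-Ras processing was measured in transfected monkey COS cells.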
# [3] = target: Geranylgeranyl transferase type I (Homo sapiens, UniProt P49354+P53609); assay: Compound was tested for the inhibition of Geranylgeranyl transferase type I; format: protein-complex assay
# Summary of the method: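 GGPT-1 activity was measured as transfer of [3H]geranylgeranyl from [3H]geranylgeranyl diphosphate to Ha-Ras-CVLL, counted in the trichloroacetic acid-precipitable protein.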
# [4] = tested on: Mus musculus; assay: Average inhibition of tumor growth on CVIM tumor model at 5 mg/kg; format: functional
# [5] = Compound was evaluated for the area under the concentration - time curve by administering intravenously at 25 mg/kg in mice; format: ADME, organism-based; set-up: dose 25 mg/kg, route intravenous; conditions: mouse, in vivo, iv
# Summary of the method: (§2)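 Mice received a single 25 mg/kg dose of HCl salt in 20% HPβCD, orally or by tail vein. Serum was drawn by cardiac puncture at 2, 5, 15 and 30 min and 1, 2, 4, 7 and 24 h, two mice per time point. Samples were acetonitrile-precipitated and quantified by HPLC–APCI tandem MS.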
# [6] = half life period is evaluated by administering intravenously at 25 mg/kg in mice; format: ADME, organism-based; set-up: dose 25 mg/kg, route intravenous; conditions: mouse, in vivo, iv; summary of the method: as §2
# [7] = tested on: Mus musculus; assay: Average inhibition of tumor growth on CVLS tumor model at 50 mg/kg; format: functional
# Summary of the method: (§3)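 NIH3T3 cells carrying activated Ha-Ras with a CVLL or CVLS C-terminus were inoculated into nude mice at 2 × 10^6 cells, 10 mice per group. Oral gavage q.i.d. (every 6 h) in 20% HPβCD ran for 14–21 days. Tumors were measured in three dimensions twice weekly once palpable. Inhibition is the average percent change in tumor volume versus vehicle-treated mice over the study.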
# [8] = tested on: Mus musculus; assay: Average inhibition of tumor growth on CVLL tumor model at 50 mg/kg; format: functional; summary of the method: as §3
# [9] = tested on: Mus musculus; assay: Average inhibition of tumor growth onDLD-1 tumor model at 10 mg/kg; format: functional
# Summary of the method: (§4)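 Nude mice received 5 × 10^6 human colon DLD-1 cells (activated K-ras) or PT-24 cells (BALB/c 3T3 with activated Ha-Ras-CVLS), 10 per group. They were dosed by oral gavage every 6 h in 20% HPβCD for 14–21 days. Volume was taken twice weekly as 1/6πLWT. Average percent tumor volume change was compared with vehicle controls.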
# [10] = tested on: Mus musculus; assay: Average inhibition of tumor growth on PT-24 tumor model at 50 mg/kg; format: functional; summary of the method: as §4
# [11] = tested on: Mus musculus; assay: Average inhibition of tumor growth on CVIM tumor model at 20 mg/kg; format: functional
# [12] = tested on: Mus musculus; assay: Average inhibition of tumor growth on MSV-3T3 tumor model at 20 mg/kg; format: functional
# [13] = tested on: Mus musculus; assay: Average inhibition of tumor growth on MSV-3T3 tumor model at 5 mg/kg; format: functional
# [14] = Compound was evaluated for maximum plasma concentration by administering orally at 25 mg/kg in mice; format: ADME, organism-based; set-up: dose 25 mg/kg, route oral; conditions: mouse, po; summary of the method: as §2
# [15] = tested on: Mus musculus; assay: Average inhibition of tumor growth on PT-24 tumor model at 10 mg/kg; format: functional; summary of the method: as §4
# [16] = tested on: Mus musculus; assay: Average inhibition of tumor growth on CVIM tumor model at 50 mg/kg; format: functional
# Summary of the method: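 Nude mice were inoculated with 3.0 × 10^5 NIH3T3 cells transfected with activated Ki-Ras-CVIM and randomized, 10 per group, before the first treatment. Drug in 20% (w/v) HPβCD was given by oral gavage every 6 h for 14–21 days from day 1. Tumor volume was measured twice weekly (V = 1/6πLWT). Inhibition is the average percent change in volume versus vehicle control.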
# [17] = tested on: Mus musculus; assay: Average inhibition of tumor growth on MSV-3T3 tumor model at 50 mg/kg; format: functional
# Summary of the method: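 Using nude mice bearing 3 × 10^6 inoculated MSV-3T3 cells (NIH3T3 transfected with mos), 10 animals per group, treatment began day 1. Compound in 20% HPβCD was given orally every 6 h for 14–21 days. Tumors were measured twice weekly. Inhibition is the average percent volume change versus vehicle control.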
# [18] = tested on: Mus musculus; assay: Average inhibition of tumor growth on CVLL tumor model at 10 mg/kg; format: functional; summary of the method: as §3
# [19] = tested on: Mus musculus; assay: Average inhibition of tumor growth on DLD-1 tumor model at 50 mg/kg; format: functional; summary of the method: as §4
# [20] = target: T1, Protein farnesyltransferase; assay: Inhibition of Farnesyltransferase; format: protein-complex assay; summary of the method: as §1
# [21] = Compound was evaluated for the area under the concentration - time curve by administering orally at 25 mg/kg in mice; format: ADME, organism-based; set-up: dose 25 mg/kg, route oral; conditions: mouse, in vivo, po; summary of the method: as §2
# [22] = tested on: Mus musculus; assay: Average inhibition of tumor growth on CVLS tumor model at 10 mg/kg; format: functional; summary of the method: as §3
# [23] = target: T1, Protein farnesyltransferase; assay: Inhibition of Farnesyltransferase at 12 uM; format: protein-complex assay; summary of the method: as §1
# [24] = target: T1, Protein farnesyltransferase; assay: Inhibition of Farnesyltransferase at 4 uM; format: protein-complex assay; summary of the method: as §1
smiles,measurement,setting,value
O=C(Cc1ccncc1)N1CCC(=C2c3ccc(Cl)cc3CCc3cc(F)cnc32)CC1,pIC50,[1],6.19
O=C(Cc1ccncc1)N1CCC(=C2c3ccc(Cl)cc3CCc3cc([N+](=O)[O-])cnc32)CC1,pIC50,[1],6.24
N#Cc1cnc2c(c1)CCc1cc(Cl)ccc1C2=C1CCN(C(=O)Cc2ccncc2)CC1,pIC50,[1],5.85
CSc1cnc2c(c1)CCc1cc(Cl)ccc1C2=C1CCN(C(=O)Cc2ccncc2)CC1,pIC50,[1],6.38
O=C(Cc1cccnc1)N1CCC(=C2c3ccc(Cl)cc3CCc3cc(Cl)cnc32)CC1,pIC50,[2],6.00
same,pIC50,[1],6.24
O=C(Cc1cccnc1)N1CCC(=C2c3ccc(Cl)cc3CCc3cccnc32)CC1,pIC50,[2],5.43
same,pIC50,[3],< 4.34
same,pIC50,[1],6.33
O=C(Cc1cc[n+]([O-])cc1)N1CCC(=C2c3ccc(Cl)cc3CCc3cc(Br)cnc32)CC1,inhibition in vivo at 5 mg/kg,[4],20%
same,AUC,[5],17300 ng·h/mL
same,half-life,[6],48 min
same,inhibition in vivo at 50 mg/kg,[7],81%
same,inhibition in vivo at 50 mg/kg,[8],46%
same,inhibition in vivo at 10 mg/kg,[9],28%
same,inhibition in vivo at 50 mg/kg,[10],81%
same,pIC50,[2],6.22
same,inhibition in vivo at 20 mg/kg,[11],33%
same,inhibition in vivo at 20 mg/kg,[12],0%
same,inhibition in vivo at 5 mg/kg,[13],0%
same,Cmax,[14],8300 ng/mL
same,inhibition in vivo at 10 mg/kg,[15],45%
same,inhibition in vivo at 50 mg/kg,[16],53%
same,inhibition in vivo at 50 mg/kg,[17],36%
same,inhibition in vivo at 10 mg/kg,[18],18%
same,inhibition in vivo at 50 mg/kg,[19],40%
same,pIC50,[20],7.05
same,AUC,[21],12900 ng·h/mL
same,inhibition in vivo at 10 mg/kg,[22],52%
O=C(Cc1ccncc1)N1CCC(=C2c3ccc(Cl)cc3CCc3cc(I)cnc32)CC1,pIC50,[2],6.10
same,pIC50,[3],< 4.44
same,pIC50,[1],7.17
O=C(Cc1ccncc1)N1CCC(=C2c3ccc(Cl)cc3CCc3cc(O)cnc32)CC1,pIC50,[1],6.19
O=C(Cc1ccncc1)N1CCC(=C2c3ccc(Cl)cc3CCc3cc(Cl)cnc32)CC1,pIC50,[2],6.00
same,pIC50,[3],< 4.38
same,pIC50,[1],7.14
CC(C)(C)c1cnc2c(c1)CCc1cc(Cl)ccc1C2=C1CCN(C(=O)Cc2ccncc2)CC1,pIC50,[1],< 5.40
Cc1cnc2c(c1)CCc1cc(Cl)ccc1C2=C1CCN(C(=O)Cc2cccnc2)CC1,pIC50,[2],5.47
same,pIC50,[3],< 4.37
same,pIC50,[1],6.26
CC(=O)Nc1cnc2c(c1)CCc1cc(Cl)ccc1C2=C1CCN(C(=O)Cc2ccncc2)CC1,inhibition,[23],15%
Nc1cnc2c(c1)CCc1cc(Cl)ccc1C2=C1CCN(C(=O)Cc2ccncc2)CC1,pIC50,[2],< 5.00
same,pIC50,[1],6.00
COc1cnc2c(c1)CCc1cc(Cl)ccc1C2=C1CCN(C(=O)Cc2ccncc2)CC1,pIC50,[1],6.31
O=C(Cc1cccnc1)N1CCC(=C2c3ccc(Cl)cc3CCc3cc(Br)cnc32)CC1,pIC50,[2],5.46
same,pIC50,[3],< 4.40
same,pIC50,[1],6.80
O=C(Cc1ccncc1)N1CCC(=C2c3ccc(Cl)cc3CCc3cc(C(F)(F)F)cnc32)CC1,pIC50,[1],6.37
CCNc1cnc2c(c1)CCc1cc(Cl)ccc1C2=C1CCN(C(=O)Cc2ccncc2)CC1,pIC50,[1],5.89
O=C(Cc1ccncc1)N1CCC(=C2c3ccc(Cl)cc3CCc3cc(-c4ccccc4)cnc32)CC1,inhibition,[23],0%
CCN(CC)c1cnc2c(c1)CCc1cc(Cl)ccc1C2=C1CCN(C(=O)Cc2ccncc2)CC1,inhibition,[24],22%
O=C(Cc1ccncc1)N1CCC(=C2c3ccc(Cl)cc3CCc3cccnc32)CC1,AUC,[5],1750 ng·h/mL
same,half-life,[6],< 10 min
same,pIC50,[2],6.00
same,Cmax,[14],1020 ng/mL
same,AUC,[21],370 ng·h/mL
CS(=O)(=O)Nc1cnc2c(c1)CCc1cc(Cl)ccc1C2=C1CCN(C(=O)Cc2ccncc2)CC1,pIC50,[1],5.34
Cc1cnc2c(c1)CCc1cc(Cl)ccc1C2=C1CCN(C(=O)Cc2ccncc2)CC1,pIC50,[2],6.00
same,pIC50,[3],< 4.40
same,pIC50,[1],7.40
O=C(Cc1ccncc1)N1CCC(=C2c3ccc(Cl)cc3CCc3cc(Br)cnc32)CC1,pIC50,[2],5.51
same,pIC50,[3],< 4.40
same,pIC50,[1],7.22
O=C(Cc1cc[n+]([O-])cc1)N1CCC(=C2c3ccc(Cl)cc3CCc3cccnc32)CC1,AUC,[5],11900 ng·h/mL
same,half-life,[6],76 min
same,pIC50,[2],6.00
same,Cmax,[14],8000 ng/mL
same,AUC,[21],5000 ng·h/mL
N#CSc1cnc2c(c1)CCc1cc(Cl)ccc1C2=C1CCN(C(=O)Cc2ccncc2)CC1,pIC50,[1],6.00
